pIC50: −log10 of the molar value. The source made the active and inactive calls. The calls are words filed in the database; no cut-off is given here.
Columns and labels:
Plasmodium berghei [1] = test: Antimalarial activity Plasmodium berghei infected in mouse assessed as cure from infection at 100 mg/kg, po administered QD for 3 days measured on day 28; format: functional, organism-based; design: dose 100 mg/kg
Method in brief: (§1)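 P. berghei-infected mice, 5 per group, dosed by oral gavage once daily on days 0, 1 and 2 postinfection, with a vehicle control arm. Mice were followed to day 28 postinfection for apparent toxicity, parasitemia and survival. Parasitemia suppression is expressed against mean vehicle-control parasitemia set as 100%, and cure is the number cured per 5 mice.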

[2] = Cytotoxicity against pig LLC-PK11 cells up to 60 uM after 48 hrs by neutral red assay; format: cell-based, Sus scrofa; conditions: llc-pk11, 48 h
Method in brief: (§2)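 Mammalian cell cytotoxicity was measured as IC50 in Vero (monkey kidney fibroblasts), LLC-PK11 (pig kidney epithelial) and HepG2 (human hepatoma) cells. The highest concentration tested was 60 μM. Values are the mean of two independent experiments ± SD.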

Plasmodium berghei [3] = test: Antimalarial activity against Plasmodium berghei infected in mouse assessed as suppression in parasitemia at 100 mg/kg, po administered QD for 3 days measured on day 7 relative to control; format: functional; method in brief: as §1
Vero [4] = test: Cytotoxicity against african green monkey Vero cells up to 60 uM after 48 hrs by neutral red assay; format: cell-based; conditions: chlorocebus sabaeus; method in brief: as §2
Mus musculus = test: Toxicity in mouse infected with Plasmodium berghei assessed as host survival at 100 mg/kg, po administered QD for 3 days measured on day 28; format: organism-based; design: dose 100 mg/kg, route oral; conditions: in vivo, 72 h
HepG2 = test: Cytotoxicity against human HepG2 cells up to 60 uM after 48 hrs by neutral red assay; format: cell-based; conditions: hepg2, 48 h; method in brief: as §2
Plasmodium berghei [5] = test: Antimalarial activity against Plasmodium berghei infected in mouse assessed as suppression in parasitemia at 100 mg/kg, po administered QD for 3 days measured on day 5 relative to control; format: functional; method in brief: as §1
Plasmodium berghei [6] = test: Antimalarial activity Plasmodium berghei infected in mouse assessed as mean survival time at 100 mg/kg, po administered QD for 3 days (reference value: 15.2 days); format: functional
Vero [7] = test: Cytotoxicity against african green monkey Vero cells after 48 hrs by neutral red assay; format: cell-based; conditions: chlorocebus sabaeus; method in brief: as §2
[8] = Selectivity index, ratio of IC50 for african green monkey Vero cells to IC50 for chloroquine-sensitive Plasmodium falciparum D6; format: toxicity, cell-based; conditions: read-out: Ratio IC50
Method in brief: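 SI is the IC50 for cytotoxicity to Vero cells (monkey kidney fibroblasts) divided by the antimalarial IC50 against the named P. falciparum clone. Cytotoxicity was tested up to 60 μM.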

Plasmodium falciparum = test: Antiplasmodial activity against chloroquine-resistant Plasmodium falciparum W2 infected in red blood cells up to 19 uM after 72 hrs by parasitic LDH assay; format: functional, organism-based
Method in brief: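 In vitro P. falciparum growth inhibition (D6 CQ-sensitive clone; W2 CQ-resistant clone). IC50 is the concentration giving 50% growth inhibition. Values are the average of two independent experiments ± SD. Highest concentration tested 19 μM.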

Compound | Activity (Plasmodium berghei [1]) | Activity [2] | Activity (Plasmodium berghei [3]) | Activity (Vero [4]) | Activity (Mus musculus) | Activity (HepG2) | Activity (Plasmodium berghei [5]) | MST (Plasmodium berghei [6]) | pIC50 (Vero [7]) | selectivity ratio [8] | Activity (Plasmodium falciparum)
CCN(CC)CCCC(C)Nc1ccnc2cc(Cl)ccc12 (stereo unspecified) [CHLOROQUINE] | inactive | Non-toxic | 100% | Non-toxic | Non-toxic | Non-toxic | 100% | 28 days | – | – | –
CCc1nc(N)nc(N)c1-c1ccc(Cl)cc1 [PYRIMETHAMINE] | – | – | – | – | – | – | – | – | 4.74 | 1820 | inactive

Source: ChEMBL document CHEMBL2086283, “Novel 4-aminoquinoline-pyrimidine based hybrids with improved in vitro and in vivo antimalarial activity” (ACS Med Chem Lett, 2012)
